Here are results for one molecule from ChEMBL document CHEMBL1122522, “Conformationally restricted retinoids” (1984).

Activity calls are given as the source filed them. No cut-off for these calls is given here.

The species named for assay [1] is Mus musculus. As to the kind of experiment: Tested for relative activity in a 20-week anti-papilloma experiment in female CD-1 mice at dose 170 nmol;d- Animals died at 1-2 weeks. In kind it is functional, organism-based. The method, boiled down:
(§1)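 Female Charles River CD-1 mice, 8 weeks old, in random groups of 25–30, were shaved 2 days before initiation with 200 nmol DMBA in acetone on the back. From 2 weeks on, 8.5 nmol TPA was applied twice weekly for 20 weeks. Retinoid in 0.2 mL acetone, or acetone alone for controls, was given 1 h before each TPA dose. Papillomas were counted weekly, and mean papillomas per mouse were compared with controls at 20 weeks.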

In assay [2] the test system is Cricetinae gen. sp. Briefly: Molarity required to effect reversal of keratinization in 50% of cultures. In kind it is functional, Cricetulus griseus.
Assay [3] can be described thus: Mortality range in days at dose 20 umol/kg day; 6-8. In kind it is functional, Mus musculus. The method, boiled down:
(§2)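 Adult female Swiss mice (20–25 g) had chow and water ad libitum. The retinoid was homogenized as a suspension in aqueous 8% Cremophor EL plus 10% propylene glycol. It was given ip as 10 weekday injections over 14 days. Controls received vehicle alone. Survivors were weighed on days 1, 5, 10 and 15, and dates of death were recorded. Survival was scored at days 8 and 15.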

For assay [4], the species on record is Mus musculus. Briefly: Percent decrease in average number of papillomas 1.7 at dose*-p<0.001. In kind it is functional. The method, boiled down:
as §1

The nature of assay [5]: Percent survivors at dose 1.0 umol/kg day. In kind it is functional, Mus musculus. The method, boiled down:
as §2

Assay [6] deals with Cricetinae gen. sp. Briefly: Activity of compound the was expressed as ratio of active hamster tracheal organ cultures(TOC) to the total cultures at 10e-10 M concentration; 15/15. In kind it is functional, Cricetulus griseus, Trachea. The essentials: (§3)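 Tracheal organ cultures came from vitamin A-deficient hamsters. Each culture was scored for reversal of keratinization and reported as active cultures out of total cultures at each retinoid concentration tested (10⁻⁸ to 10⁻¹² M). The protocol followed earlier published methods.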

A short description of assay [7]: Percent survivors at dose 10 umol/kg day. In kind it is functional, Mus musculus. The essentials:
as §2

A short description of assay [8]: Percent survivors at dose 30 umol/kg day. Type of assay: functional, Mus musculus. The method, boiled down:
as §2

Assay [9] is filed under the species Mus musculus. Briefly: Tested for relative activity in a 20-week anti-papilloma experiment in female CD-1 mice at dose 0.17 nmol. In kind it is functional. The method, boiled down:
as §1

Assay [10] relates to Cricetinae gen. sp. Briefly: Activity of compound the was expressed as ratio of active hamster tracheal organ cultures(TOC) to the total cultures at 10e-12 M concentration; 6/15. Type of assay: functional, Cricetulus griseus, Trachea. The method, boiled down: as §3
The species entered for assay [11] is Mus musculus. Briefly: Percent decrease in average number of papillomas 0.17 at dose*-p<0.001. Type of assay: functional. The method, boiled down:
as §1

The species entered for assay [12] is Mus musculus. Briefly: Tested for relative activity in a 20-week anti-papilloma experiment in female CD-1 mice at dose 17 nmol; e-Animalsdied at 3-7 weeks. In kind it is functional, organism-based. The essentials: as §1
For assay [13], the target named is T1, Ornithine decarboxylase (Mus musculus) (UniProt P00860).
T1 sequence (whole entry): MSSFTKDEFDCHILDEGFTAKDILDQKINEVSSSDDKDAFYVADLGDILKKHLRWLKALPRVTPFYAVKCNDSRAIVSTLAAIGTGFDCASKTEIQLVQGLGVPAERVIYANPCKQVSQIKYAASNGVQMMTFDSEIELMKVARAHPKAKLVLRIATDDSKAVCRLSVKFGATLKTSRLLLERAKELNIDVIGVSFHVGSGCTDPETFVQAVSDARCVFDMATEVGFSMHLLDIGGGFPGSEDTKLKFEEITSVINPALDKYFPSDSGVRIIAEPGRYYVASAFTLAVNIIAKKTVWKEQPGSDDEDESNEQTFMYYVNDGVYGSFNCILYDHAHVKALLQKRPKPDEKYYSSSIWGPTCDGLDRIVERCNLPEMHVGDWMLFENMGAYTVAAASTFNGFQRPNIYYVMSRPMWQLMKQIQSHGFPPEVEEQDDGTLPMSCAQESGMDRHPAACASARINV
Briefly: Inhibition of the induction of ornithine decarboxylase in mouse epidermis by the tumor promoter 12-O-tetradecanoylphorbol-13-acetate (ODC) at dose 17 nmol*-p<0.001.

Assay [14] concerns Cricetinae gen. sp. Briefly: Activity of compound the was expressed as ratio of active hamster tracheal organ cultures(TOC) to the total cultures at 10e-11 M concentration; 15/15. Type of assay: functional, Cricetulus griseus, Trachea. The method, boiled down:
as §3

The species named for assay [15] is Mus musculus. Briefly: Tested for relative activity in a 20-week anti-papilloma experiment in female CD-1 mice at dose 1.7 nmol. In kind it is functional. The essentials: as §1
The nature of assay [16]: Mortality range in days at dose 30 umol/kg day; 7-10. Type of assay: functional, Mus musculus. The essentials:
as §2

A short description of assay [17]: Mortality range in days at dose 30 umol/kg day; 10-15. Type of assay: functional, Mus musculus. The essentials:
as §2

Assay [18] deals with T1, Ornithine decarboxylase (Mus musculus). Briefly: TInhibition of the induction of ornithine decarboxylase in mouse epidermis by the tumor promoter 12-O-tetradecanoylphorbol-13-acetate (ODC) at dose 1.7 nmol*-p<0.001.
Assay [19] in a line: Mortality range in days at dose 30 umol/kg day; 7-11. Type of assay: functional, Mus musculus. The method, boiled down: as §2
Assay [20] can be described thus: Percent survivors at dose 3.3 umol/kg day. Type of assay: functional, Mus musculus. The method, boiled down: as §2

One may read the inhibition as how much of the control response was suppressed. Higher therefore signals a strong effect. In the case of `C/C(=C\c1ccc(C(=O)O)cc1)c1ccc2c(c1)C(C)(C)CCC2(C)C`, the result in assay [1] and in [12] was inactive. For the same molecule, the ED50 in [2] worked out at 1e-12. Also, the Mortality range came out at 8 days in assay [3], 10 days in [16], 15 days in [17] and 11 days in [19]. Besides, the results for the Decrease in [4] and in [11] were 92.3% and 62.9%, respectively. In addition, the “Survivors at day 8” value worked out at 100% in assay [5], 87% in assay [7], 50% in [8] and 97% in assay [20]. The “Survivors at day 15” value worked out at 30% in [5], 0% in assay [7], 0% in [8] and 0% in assay [20]. Also, the Activity in [6] is on record as 15%; in [9] it was 73%; in assay [10], 6%; in [14], 15%; in assay [15] it was 50%. Also, the inhibition in [13] turned out to be 91%; in assay [18] it was 89%.
